Source: ChEMBL document CHEMBL2346608, “New annelated thieno[2,3-e][1,2,3]triazolo[1,5-a]pyrimidines, with potent anticancer activity, designed through VLAK protocol” (2013)

Experiments:
Format in all cases: functional
SK-MEL-5 = assay: Antiproliferative activity against human SK-MEL-5 cells after 48 hrs by sulforhodamine B assay; conditions: SK-MEL-5, 48 h
Method in brief: (§1)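 Cells grown in RPMI 1640 with 5% FBS and 2 mM L-glutamine, plated at 5000–40,000 cells/well and preincubated 24 h at 37 °C, 5% CO2. Five drug concentrations (10-fold or ½-log dilutions from DMSO stocks) applied for 48 h. TCA-fixed (final 10% adherent, 16% suspension), SRB-stained, A515 read. Growth versus time-zero and control wells gave GI50, TGI, LC50.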

OVCAR-3 = assay: Antiproliferative activity against human OVCAR3 cells after 48 hrs by sulforhodamine B assay; conditions: OVCAR-3, 48 h; method in brief: as §1
[1] = Antiproliferative activity against human HCC2998 cells after 48 hrs by sulforhodamine B assay; conditions: HCC 2998, 48 h; method in brief: as §1
CAKI-1 = assay: Antiproliferative activity against human CAKI-1 cells after 48 hrs by sulforhodamine B assay; conditions: CAKI-1, 48 h; method in brief: as §1
UACC-257 = assay: Antiproliferative activity against human UACC257 cells after 48 hrs by sulforhodamine B assay; conditions: UACC-257, 48 h
Method in brief: (§2)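 Cells in RPMI 1640 with 5% FBS and 2 mM L-glutamine were seeded at 5000–40,000/well according to doubling time and preincubated 24 h at 37 °C in 5% CO2. Time-zero plates were TCA-fixed when drug was added. Five 10-fold or ½-log dilutions from DMSO stocks were added for 48 h. After SRB staining, A515 was read and GI50 derived from [(Ti−Tz)/(C−Tz)]×100 = 50.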

HOP-92 = assay: Antiproliferative activity against human HOP92 cells after 48 hrs by sulforhodamine B assay; conditions: HOP-92, 48 h; method in brief: as §1
OVCAR-5 = assay: Antiproliferative activity against human OVCAR5 cells after 48 hrs by sulforhodamine B assay; conditions: OVCAR-5, 48 h; method in brief: as §1
LOX IMVI = assay: Antiproliferative activity against human LOXIMVI cells after 48 hrs by sulforhodamine B assay; method in brief: as §1
KM12 = assay: Antiproliferative activity against human KM12 cells after 48 hrs by sulforhodamine B assay; conditions: KM12, 48 h; method in brief: as §1
786-0 = assay: Antiproliferative activity against human 786-0 cells after 48 hrs by sulforhodamine B assay; conditions: 786-0, 48 h; method in brief: as §1
SK-OV-3 = assay: Antiproliferative activity against human SKOV3 cells after 48 hrs by sulforhodamine B assay; conditions: SK-OV-3, 48 h; method in brief: as §1
PC-3 = assay: Antiproliferative activity against human PC3 cells after 48 hrs by sulforhodamine B assay; conditions: PC-3, 48 h; method in brief: as §1
NCI-H226 = assay: Antiproliferative activity against human NCI-H226 cells after 48 hrs by sulforhodamine B assay; conditions: NCI-H226, 48 h; method in brief: as §1
UACC-62 = assay: Antiproliferative activity against human UACC62 cells after 48 hrs by sulforhodamine B assay; conditions: UACC-62, 48 h; method in brief: as §2
NCI/ADR-RES = assay: Antiproliferative activity against human NCI/ADR-RES cells after 48 hrs by sulforhodamine B assay; method in brief: as §1
M14 = assay: Antiproliferative activity against human M14 cells after 48 hrs by sulforhodamine B assay; conditions: M14, 48 h; method in brief: as §1
HL-60 = assay: Antiproliferative activity against human HL60 (TB) cells after 48 hrs by sulforhodamine B assay; conditions: HL-60, 48 h
Method in brief: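 NCI 60-cell panel protocol: cells in RPMI 1640 with 5% FBS and 2 mM L-glutamine, plated 24 h at 37 °C/5% CO2 before dosing. Compounds dissolved in DMSO and tested at five concentrations (10-fold or ½ log serial dilutions) for 48 h. Suspension cells fixed with 80% TCA (final 16%), SRB stained, absorbance at 515 nm. GI50 derived from time-zero-corrected growth.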

SK-MEL-28 = assay: Antiproliferative activity against human SK-MEL-28 cells after 48 hrs by sulforhodamine B assay; conditions: SK-MEL-28, 48 h; method in brief: as §1
A549 = assay: Antiproliferative activity against human A549 cells after 48 hrs by sulforhodamine B assay; conditions: A549, 48 h; method in brief: as §1
MDA-MB-435 = assay: Antiproliferative activity against human MDA-MB-435 cells after 48 hrs by sulforhodamine B assay; conditions: MDA-MB-435, 48 h; method in brief: as §1
SF-268 = assay: Antiproliferative activity against human SF268 cells after 48 hrs by sulforhodamine B assay; conditions: SF-268, 48 h; method in brief: as §1
[2] = Antiproliferative activity against human Hs 578T cells after 48 hrs by sulforhodamine B assay; method in brief: as §1
SW-620 = assay: Antiproliferative activity against human SW620 cells after 48 hrs by sulforhodamine B assay; conditions: SW-620, 48 h; method in brief: as §2
OVCAR-8 = assay: Antiproliferative activity against human OVCAR8 cells after 48 hrs by sulforhodamine B assay; conditions: OVCAR-8, 48 h; method in brief: as §1
SN12C = assay: Antiproliferative activity against human SN12C cells after 48 hrs by sulforhodamine B assay; method in brief: as §1
NCI-H23 = assay: Antiproliferative activity against human NCI-H23 cells after 48 hrs by sulforhodamine B assay; conditions: NCI-H23, 48 h; method in brief: as §1
SF-539 = assay: Antiproliferative activity against human SF539 cells after 48 hrs by sulforhodamine B assay; conditions: SF-539, 48 h; method in brief: as §1
[3] = read-out: pLC50 (the source's name) (converted)

Question: Which results are given for `O=C(CCCn1c(=O)c2sc3ncccc3c2n2nnc(-c3ccccc3)c12)NCCc1c[nH]cn1`?
Answer: GI50 (SK-MEL-5): 16.2 µM; LC50 (SK-MEL-5): > 100 µM; TGI (SK-MEL-5; read-out: pTGI (converted)): > 100 µM; GI50 (OVCAR-3): 11 µM; LC50 (OVCAR-3): 50.1 µM; TGI (OVCAR-3; read-out: pTGI (converted)): 23.4 µM; GI50 [1]: 2040 nM; LC50 [1]: > 100 µM; TGI ([1]; read-out: pTGI (converted)): 30.2 µM; GI50 (CAKI-1): 2880 nM; CC50 (CAKI-1; [3]): 72.4 µM; TGI (CAKI-1; read-out: pTGI (converted)): 14.5 µM; GI50 (UACC-257): 18.2 µM; LC50 (UACC-257): 69.2 µM; TGI (UACC-257; read-out: pTGI (converted)): 35.5 µM; GI50 (HOP-92): 17 µM; CC50 (HOP-92; [3]): 91.2 µM; TGI (HOP-92; read-out: pTGI (converted)): 39.8 µM; GI50 (OVCAR-5): 11.5 µM; LC50 (OVCAR-5): 93.3 µM; TGI (OVCAR-5; read-out: pTGI (converted)): 32.4 µM; GI50 (LOX IMVI): 12.3 µM; CC50 (LOX IMVI; [3]): 57.5 µM; TGI (LOX IMVI; read-out: pTGI (converted)): 26.3 µM; GI50 (KM12): 1910 nM; LC50 (KM12): 83.2 µM; TGI (KM12; read-out: pTGI (converted)): 24 µM; GI50 (786-0): 12.6 µM; CC50 (786-0; [3]): 52.5 µM; TGI (786-0; read-out: pTGI (converted)): 25.7 µM; GI50 (SK-OV-3): 14.5 µM; LC50 (SK-OV-3): 53.7 µM; TGI (SK-OV-3; read-out: pTGI (converted)): 27.5 µM; GI50 (PC-3): 11 µM; LC50 (PC-3): > 100 µM; TGI (PC-3; read-out: pTGI (converted)): > 100 µM; GI50 (NCI-H226): 11.7 µM; LC50 (NCI-H226): 74.1 µM; TGI (NCI-H226; read-out: pTGI (converted)): 29.5 µM; GI50 (UACC-62): 15.8 µM; LC50 (concentration killing 50% of cells) (UACC-62): 57.5 µM; TGI (UACC-62; read-out: pTGI (converted)): 30.2 µM; GI50 (NCI/ADR-RES): 33.9 µM; LC50 (NCI/ADR-RES): > 100 µM; TGI (NCI/ADR-RES; read-out: pTGI (converted)): > 100 µM; GI50 (M14): 3.47 µM; LC50 (M14): 50.1 µM; TGI (M14; read-out: pTGI (converted)): 19.5 µM; GI50 (HL-60): 1410 nM; CC50 (HL-60; [3]): 50.1 µM; TGI (HL-60; read-out: pTGI (converted)): 4.79 µM; GI50 (SK-MEL-28): 17 µM; LC50 (SK-MEL-28): 72.4 µM; TGI (SK-MEL-28; read-out: pTGI (converted)): 34.7 µM; GI50 (A549): 8.71 µM; LC50 (A549): > 100 µM; TGI (A549; read-out: pTGI (converted)): 34.7 µM; GI50 (MDA-MB-435): 490 nM; LC50 (MDA-MB-435): > 100 µM; TGI (MDA-MB-435; read-out: pTGI (converted)): 20.4 µM; GI50 (SF-268): 11.7 µM; LC50 (SF-268): 72.4 µM; TGI (SF-268; read-out: pTGI (converted)): 28.8 µM; GI50 [2]: 11.2 µM; LC50 [2]: 87.1 µM; TGI ([2]; read-out: pTGI (converted)): 31.6 µM; GI50 (SW-620): 331 nM; LC50 (SW-620): 61.7 µM; TGI (SW-620; read-out: pTGI (converted)): 14.5 µM; GI50 (OVCAR-8): 95.5 nM; LC50 (OVCAR-8): 67.6 µM; TGI (OVCAR-8; read-out: pTGI (converted)): 17.4 µM; GI50 (SN12C): 331 nM; LC50 (SN12C): 41.7 µM; TGI (SN12C; read-out: pTGI (converted)): 13.5 µM; GI50 (NCI-H23): 14.5 µM; LC50 (NCI-H23): 70.8 µM; TGI (NCI-H23; read-out: pTGI (converted)): 32.4 µM; GI50 (SF-539): 316 nM; LC50 (SF-539): 53.7 µM; TGI (SF-539; read-out: pTGI (converted)): 14.8 µM
